A selection: hits, their analogues and other compounds. The true share with any hit is near 2.9%.
HTRA1 inhibitor: blocks human HTRA1 serine peptidase. Q92743. recombinant HTRA1, FP-rhodamine activity-based probe, fluorescence polarization. inhibition, % at 5.96 µM. 0.5% of 340,000 active; in the data active = inhibition above about 36%
TCR CD3 inh: blocks the human TCR-CD3 interaction. TAMRA-labeled TCR probe fluorescence, biochemical. inhibition, % at 9.4 µM. 0.37% of 360,000 active;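 note: recombinant mutant TCR 2C K166C tagged with TAMRA read by polarization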
SIAE inh: human SIAE inhibition, primary screen; SIAE FP-Rh probe binding, fluorescence polarization; inhibition, % at 9.66 µM; 0.69% of 370,000 active;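 active = inhibition above a cutoff: mean of compounds within the control limits plus 3 SD of those, cut at about 17% in these data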
Target sequence (Q9HAT2 whole entry, looked up): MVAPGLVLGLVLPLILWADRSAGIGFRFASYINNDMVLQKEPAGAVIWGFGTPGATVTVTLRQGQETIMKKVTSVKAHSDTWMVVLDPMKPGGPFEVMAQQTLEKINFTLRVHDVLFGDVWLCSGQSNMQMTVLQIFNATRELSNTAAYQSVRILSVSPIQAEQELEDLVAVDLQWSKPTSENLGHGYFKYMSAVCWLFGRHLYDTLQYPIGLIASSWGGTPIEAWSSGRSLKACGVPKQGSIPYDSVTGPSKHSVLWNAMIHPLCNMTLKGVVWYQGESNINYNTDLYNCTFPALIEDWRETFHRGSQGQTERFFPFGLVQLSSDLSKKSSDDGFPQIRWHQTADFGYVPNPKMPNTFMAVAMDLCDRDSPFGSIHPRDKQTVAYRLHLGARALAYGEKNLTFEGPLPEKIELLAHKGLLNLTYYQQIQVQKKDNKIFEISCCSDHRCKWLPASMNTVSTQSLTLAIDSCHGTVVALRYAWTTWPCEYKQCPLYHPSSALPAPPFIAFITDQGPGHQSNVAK
PRMT1 FP inh: PRMT1 (human) inhibition, primary screen | inhibition, % at 2.79 µM | 1.3% of 370,000 active | recombinant PRMT1, activity-based probe fluorescence polarization | AID 652257;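 active = inhibition above about 21% made by adding two undisclosed values, limit read from the data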
PAD4 FP inh: inhibitors of human PAD4; Q9UM07; inhibition, % at 6.36 µM; recombinant PAD4, RCA probe fluorescence polarization; 0.41% of 330,000 active;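 active = percent inhibition above a cutoff equal to the mean of all tested compounds plus 3 SD, cut at about 15% in these data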
mABHD4 FP: ABHD4 (mouse) inhibition, primary FP screen. purified mABHD4, FP-Rh probe fluorescence polarization. inhibition, % at 8.92 µM. 0.54% of 370,000 active. AID 720543;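 active = inhibition exceeding the mean over every tested compound plus 3 SD, cut at about 30% in these data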
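Assay system: wild-type mouse ABHD4 protein; compound: single nominal dose of 8.92 µM, 0.89% DMSO final; schedule: 45 min + 60 min at 25 °C; measured by: FP readout, ex 525 nm / em 598 nm; evaluation: % inhibition of FP-Rh probe binding versus controls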
PAD4 FP conf: PAD4 (human) inhibition, confirmed; shares compounds with PAD4 FP inh; recombinant PAD4, RCA probe fluorescence polarization; inhibition, % at 6.36 µM; 28% of 1,200 active; AID 488796;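 active = mean inhibition across replicates above the hit cutoff set by the earlier primary screen, cut at about 15% in these data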;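 note: inhibitors block active-site labeling by the probe so polarization falls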
HTRA1 conf: confirmation of human HTRA1 inhibitors. shares compounds with HTRA1 inhibitor. recombinant HTRA1, FP-rhodamine activity-based probe, fluorescence polarization. inhibition, % at 5.96 µM. 66% of 1,600 active. AID 540248;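 active = mean inhibition over three repeats above a set limit taken from the earlier primary screen, cut at about 37% in these data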;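 note: inhibitors block probe binding so polarization drops and inhibition rises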
BSA TAMRA ctr: BSA probe counter-screen for TCR-CD3 inhibitors. shares compounds with TCR CD3 inh. TAMRA-labeled BSA probe fluorescence counterscreen. inhibition, % at 9.4 µM. 10% of 1,200 active. AID 652035; in the data active = inhibition above about 23%
TCR-CD3 inh conf: confirmation of human TCR-CD3 interaction inhibitors | shares compounds with TCR CD3 inh | TAMRA-labeled TCR probe fluorescence binding assay | inhibition, % at 9.4 µM | 48% of 1,200 active
PRMT1 confirm: PRMT1 (human) inhibition, FP confirmation | AID 687036 | shares compounds with PRMT1 FP inh | 42% of 3,300 active | inhibition, % at 2.79 µM | recombinant His-PRMT1, activity-based probe fluorescence polarization;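 active = mean inhibition across replicates above the hit cutoff derived for the earlier primary screen, cut at about 22% in these data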
mABHD4 conf: confirmation of mouse ABHD4 inhibitors | shares compounds with mABHD4 FP | purified mABHD4, FP-Rh probe fluorescence polarization | inhibition, % at 8.92 µM | 55% of 1,800 active;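 active = mean inhibition across replicates above the hit cutoff set in the primary screen, cut at about 30% in these data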
Of the large screens only hits and unclear results are named; the others gave an inactive call (follow-up assays come after a bar, where shown). Cut-off read from the data, not from the text of the source, unless noted: active = inhibition above about 19%; inactive = the rest.

CCCC(=O)N(c1ccc2oc(=O)sc2c1)S(=O)(=O)c1cccs1	PRMT1 FP inh 85, PAD4 FP inh 16 | PAD4 FP conf 18 | PRMT1 confirm 37
O=c1[nH][nH]c(C(F)(F)F)c1C=Nc1ccccc1	none
CC(=O)N(c1ccc2oc(=O)sc2c1)S(=O)(=O)c1ccccc1	PRMT1 FP inh 91, PAD4 FP inh 18 | PAD4 FP conf inactive | PRMT1 confirm 65
Cc1onc(-c2ccccc2Cl)c1C(=O)NCc1ccc2c(c1)cc(C)n2C	TCR CD3 inh 34, PAD4 FP inh 38, mABHD4 FP 30 | PAD4 FP conf inactive | BSA TAMRA ctr inactive | TCR-CD3 inh conf inactive | mABHD4 conf inactive
O=C(Nc1ccccc1)OCCN1C(=O)CCC12CCC(c1ccccc1)CC2 (stereo not given)	none (no result: HTRA1 inhibitor, TCR CD3 inh, PAD4 FP inh)
O=C(NC1CCCCN(Cc2cccc(C(F)(F)F)c2)C1=O)c1ccc(Cl)c(Cl)c1 (stereo not given)	none (no result: HTRA1 inhibitor, TCR CD3 inh, PAD4 FP inh)
C#CCCc1cscc1/C=[N+](\[O-])c1ccc(C(=O)OCC)cc1	none
CC1(C)Nc2ccc(O)cc2-c2c1ssc2=S	PRMT1 FP inh 22, PAD4 FP inh 41, mABHD4 FP 37 | PAD4 FP conf 18 | mABHD4 conf 32
COc1ccc(C(=O)Oc2ccc3oc(=O)sc3c2)cc1	HTRA1 inhibitor 45, PRMT1 FP inh 76, PAD4 FP inh 48 | PAD4 FP conf inactive | HTRA1 conf inactive
CCOc1cc(/C=N/NS(=O)(=O)c2ccccc2)ccc1OS(=O)(=O)c1ccc(C)cc1	none
CCn1c(CSc2nccn2C)nc2cc(C(=O)O)ccc21	HTRA1 inhibitor 38, PAD4 FP inh 35 (no result: TCR CD3 inh, SIAE inh, PRMT1 FP inh, mABHD4 FP) | PAD4 FP conf 43 | HTRA1 conf 48
Cc1nnc(C)n1N=Cc1ccc(Cl)c([N+](=O)[O-])c1	none (no result: HTRA1 inhibitor, TCR CD3 inh, PAD4 FP inh)
O=C(CSC1=NCCS1)Nc1ccc(F)cc1	none (no result: HTRA1 inhibitor)
Oc1ccc(CNc2ccccn2)c2cccnc12	none (no result: HTRA1 inhibitor, TCR CD3 inh, PAD4 FP inh)
CCCC(C)NC(=O)c1cc(C(=O)OC)cc([N+](=O)[O-])c1 (stereo not given)	none
CCCOc1ccc(CSc2nnc(CCC)n2N)cc1	none
Oc1ccc(N=Cc2ccc(-c3cccs3)s2)cc1	HTRA1 inhibitor 62, TCR CD3 inh 43, SIAE inh 45, PRMT1 FP inh 38, PAD4 FP inh 18, mABHD4 FP 86 | PAD4 FP conf inactive | HTRA1 conf inactive
Clc1ccc(-c2csc(NCC3CCCO3)n2)cc1 (stereo not given)	none (no result: HTRA1 inhibitor, PAD4 FP inh)
O=S(=O)(NC1=NCCCCC1)c1ccc2sc(NS(=O)(=O)c3ccc4ccccc4c3)nc2c1	PRMT1 FP inh 44, PAD4 FP inh 30 | PAD4 FP conf 22 | PRMT1 confirm 27
Cc1ccc(-c2nn(-c3cccc(F)c3)cc2CN2CCN(c3ccccn3)CC2)o1	none
Fc1ccc(/C=N/Nc2nn[nH]n2)cc1	none
Cc1cccc(C)c1NC(=O)c1nc(S(=O)(=O)Cc2ccccc2)ncc1Cl	none
Cc1cccc(Cn2cc(COC(=O)N(C)Cc3ccccc3)nn2)c1	none (no result: HTRA1 inhibitor, TCR CD3 inh, PAD4 FP inh)
COc1ccc(-c2nnc(SCC(=O)Nc3ccc(S(=O)(=O)Nc4cc(C)nc(C)n4)cc3)n2-c2ccc(OC)cc2)cc1	none (no result: HTRA1 inhibitor, TCR CD3 inh, PAD4 FP inh)
Cc1n[nH]c(C)c1N1C(=O)c2cccc3c(N4CCCCCC4)ccc(c23)C1=O	PRMT1 FP inh 100, PAD4 FP inh 38 | PAD4 FP conf 27 | PRMT1 confirm 88
Cc1ccc(/C(=N/Nc2nc3ccccc3s2)C2=C(O)c3ccccc3C2=O)cc1	PAD4 FP inh 42 | PAD4 FP conf 17
CCCC1C2CN(C(C)C)CC=C2C(C#N)=C(N)C1(C#N)C#N (stereo not given)	SIAE inh 24, PRMT1 FP inh 70, PAD4 FP inh 25 | PAD4 FP conf inactive | PRMT1 confirm 22
CCc1ccc(C(=O)/C=C2\Sc3ccccc3NC2=O)cc1	HTRA1 inhibitor 59, PAD4 FP inh 37 | PAD4 FP conf 42 | HTRA1 conf 93
CCCCCN1CCCCC(NC(=O)c2ccc3ccccc3c2)C1=O (stereo not given)	none (no result: HTRA1 inhibitor, TCR CD3 inh, PAD4 FP inh)
CN(C)c1cc(Cl)c2nonc2c1N	PAD4 FP inh 40 | PAD4 FP conf inactive
COC(=O)[C@H](CC(C)C)N(CCc1cn(Cc2ccc(C)cc2)nn1)S(=O)(=O)c1ccc(F)cc1Br	none (no result: HTRA1 inhibitor, TCR CD3 inh, PAD4 FP inh)
CCn1c(CSc2nc3ccccc3[nH]2)nc2cc(C(=O)O)ccc21	TCR CD3 inh 34, PAD4 FP inh 32 | PAD4 FP conf 34 | BSA TAMRA ctr 57 | TCR-CD3 inh conf 42
CCc1cc(SC#N)cc(C)c1N	none
N#Cc1ccc(S(=O)(=O)N2CCCc3nc(-c4ccccc4)ccc32)cc1	none (no result: HTRA1 inhibitor, PAD4 FP inh)
COc1ccc(S(=O)(=O)/N=C2\C=C(Nc3ccc(O)cc3)C(=O)c3ccccc32)cc1	HTRA1 inhibitor 84, SIAE inh 40, PAD4 FP inh 62, mABHD4 FP 75 | PAD4 FP conf 58 | HTRA1 conf active
Cc1cc(SC#N)cc(C)c1NC(=O)CCl	PAD4 FP inh 25 | PAD4 FP conf inactive
COc1ccc2nc3ccccc3nc2c1N	HTRA1 inhibitor 49, PAD4 FP inh 25 | PAD4 FP conf inactive | HTRA1 conf inactive
O=C(CSc1nnc2ccccn12)NC(=O)c1cccc([N+](=O)[O-])c1	none
Nc1ccc2nc(C3CCCCC3)[nH]c2c1	none
CCOC(=O)/C=C1\Nc2ccccc2SC1=O	none
C=CCOc1ccc(C2OC34CCCCC3C(C#N)(C#N)C2(C#N)C(=N)O4)cc1 (stereo not given)	HTRA1 inhibitor 38, PAD4 FP inh 15 (no result: TCR CD3 inh, SIAE inh, PRMT1 FP inh, mABHD4 FP) | PAD4 FP conf inactive | HTRA1 conf inactive
O=C1OC(Nc2cc(Br)cc3cccnc23)c2ccccc21 (stereo not given)	HTRA1 inhibitor 45, TCR CD3 inh 37, SIAE inh 34, PRMT1 FP inh 31, PAD4 FP inh 61, mABHD4 FP 88 | PAD4 FP conf inactive | HTRA1 conf inactive | BSA TAMRA ctr inactive | TCR-CD3 inh conf inactive
Cc1ccc(S(=O)(=O)NC(=O)Nc2ccc(N(C)C)cc2)cc1	HTRA1 inhibitor 44, PRMT1 FP inh 26, PAD4 FP inh 28 | PAD4 FP conf inactive | HTRA1 conf 45

From PubChem
